Measured values taken from ChEMBL document CHEMBL4725466, “Discovery and SAR of Novel Disubstituted Quinazolines as Dual PI3Kalpha/mTOR Inhibitors Targeting Breast Cancer” (ACS Med Chem Lett, 2020).
Converted amounts (≈) assume the structure as drawn. The source made the active and inactive calls. No cut-off for these calls is given here.

System: not listed separately
Assay: Cytotoxicity against human primary fibroblasts assessed as cell viability at 10 uM after 48 hrs by celltiter-glo 2D luminescent assay relative to control
Type: cell-based, Fibroblast
Details: read-out: Activity
Procedure, shortened: (§1)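 2D CellTiter-Glo luminescent viability screen, single 10 μM compound concentration, in MDA-MB-468, MDA-MB-231 and MCF7 breast cancer cells and in normal human dermal fibroblasts; output reported as percent of viable cells.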

SMILES	viability at 48 h, 10 µM [%]
CNC(=O)Nc1ccc(-c2nc(N3CCOCC3)c3ccccc3n2)cc1	71
Oc1cccc(-c2nc(N3CCOCC3)c3oc4ncccc4c3n2)c1 [PI-103]	42
NS(=O)(=O)c1ccc(NC(=O)Nc2ccc(-c3nc(N4CCOCC4)c4ccccc4n3)cc2)cc1	84
O=C(Nc1ccccc1)Nc1ccc(-c2nc(N3CCOCC3)c3ccccc3n2)cc1	99
CC(=O)c1ccc(NC(=O)Nc2ccc(-c3nc(N4CCOCC4)c4ccccc4n3)cc2)cc1	20
O=C(Nc1ccc(-c2nc(N3CCOCC3)c3ccccc3n2)cc1)Nc1cccc(CO)c1	94
CNC(=O)c1ccc(NC(=O)Nc2ccc(-c3nc(N4CCOCC4)c4ccccc4n3)cc2)cc1	80

Biological target: PI3-kinase p110-alpha/p85-alpha (Homo sapiens, UniProt P42336)
Assay: Inhibition of human PI3K p110alpha/p85alpha using PIP2 as substrate incubated for 10 mins followed by ATP addition and measured after 30 mins in presence of 10 uM ATP by HTRF assay
Type: protein-complex assay
Details: not given

PI3-kinase p110-alpha/p85-alpha, sequence (P27986 whole entry): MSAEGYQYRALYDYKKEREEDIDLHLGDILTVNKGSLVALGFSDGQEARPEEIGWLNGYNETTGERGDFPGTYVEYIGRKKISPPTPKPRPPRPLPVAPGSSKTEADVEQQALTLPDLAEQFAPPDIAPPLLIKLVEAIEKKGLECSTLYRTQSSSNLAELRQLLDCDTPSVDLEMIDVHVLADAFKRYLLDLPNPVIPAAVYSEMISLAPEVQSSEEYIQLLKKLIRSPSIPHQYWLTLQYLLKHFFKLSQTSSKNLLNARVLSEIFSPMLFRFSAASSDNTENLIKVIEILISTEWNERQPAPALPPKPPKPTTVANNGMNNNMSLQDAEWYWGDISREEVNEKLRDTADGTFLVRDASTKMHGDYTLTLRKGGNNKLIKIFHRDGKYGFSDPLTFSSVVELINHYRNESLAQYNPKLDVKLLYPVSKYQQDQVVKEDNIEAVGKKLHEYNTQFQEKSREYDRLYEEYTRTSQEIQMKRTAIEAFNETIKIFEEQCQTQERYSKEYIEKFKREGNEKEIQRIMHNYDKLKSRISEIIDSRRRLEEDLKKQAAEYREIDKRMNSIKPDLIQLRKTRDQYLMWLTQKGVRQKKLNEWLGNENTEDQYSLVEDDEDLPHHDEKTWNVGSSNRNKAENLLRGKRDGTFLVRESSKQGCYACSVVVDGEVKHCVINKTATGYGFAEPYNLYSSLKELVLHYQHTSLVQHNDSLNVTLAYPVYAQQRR
PI3-kinase p110-alpha/p85-alpha, sequence (P42336 whole entry): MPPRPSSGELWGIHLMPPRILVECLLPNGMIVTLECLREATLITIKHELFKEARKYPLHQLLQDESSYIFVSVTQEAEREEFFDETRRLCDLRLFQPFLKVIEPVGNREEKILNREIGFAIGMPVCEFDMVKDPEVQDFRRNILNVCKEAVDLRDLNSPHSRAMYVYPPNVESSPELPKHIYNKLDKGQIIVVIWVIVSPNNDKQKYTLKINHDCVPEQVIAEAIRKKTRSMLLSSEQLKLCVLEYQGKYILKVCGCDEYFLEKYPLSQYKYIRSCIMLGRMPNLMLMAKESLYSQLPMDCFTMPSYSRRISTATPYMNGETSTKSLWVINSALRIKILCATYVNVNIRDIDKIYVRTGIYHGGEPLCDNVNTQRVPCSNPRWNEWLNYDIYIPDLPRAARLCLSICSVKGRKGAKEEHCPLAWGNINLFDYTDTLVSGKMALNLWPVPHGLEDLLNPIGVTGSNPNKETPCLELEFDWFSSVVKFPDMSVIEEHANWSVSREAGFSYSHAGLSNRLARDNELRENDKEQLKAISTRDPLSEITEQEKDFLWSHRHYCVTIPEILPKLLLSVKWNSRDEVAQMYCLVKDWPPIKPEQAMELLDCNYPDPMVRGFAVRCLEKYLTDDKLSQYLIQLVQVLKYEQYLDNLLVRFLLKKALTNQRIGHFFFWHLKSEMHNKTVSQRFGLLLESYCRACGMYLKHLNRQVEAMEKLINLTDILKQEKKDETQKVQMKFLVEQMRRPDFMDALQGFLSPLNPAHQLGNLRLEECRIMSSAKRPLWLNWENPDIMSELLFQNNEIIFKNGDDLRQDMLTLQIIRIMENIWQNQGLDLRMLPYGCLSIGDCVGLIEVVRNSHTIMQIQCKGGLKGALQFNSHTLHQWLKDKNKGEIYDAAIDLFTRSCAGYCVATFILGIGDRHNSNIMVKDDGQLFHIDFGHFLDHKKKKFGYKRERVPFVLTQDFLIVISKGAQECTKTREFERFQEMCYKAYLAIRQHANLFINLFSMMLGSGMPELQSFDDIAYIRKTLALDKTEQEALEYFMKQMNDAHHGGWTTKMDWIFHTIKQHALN

SMILES	IC50 [µM]
N=C(N)NS(=O)(=O)c1ccc(Nc2nc(N3CCOCC3)c3ccccc3n2)cc1	5.9
CNC(=O)Nc1ccc(-c2nc(N3CCOCC3)c3ccccc3n2)cc1	0.186
NS(=O)(=O)c1ccc(NC(=O)Nc2ccc(-c3nc(N4CCOCC4)c4ccccc4n3)cc2)cc1	0.0034
O=C(Nc1ccccc1)Nc1ccc(-c2nc(N3CCOCC3)c3ccccc3n2)cc1	0.012
CC(=O)c1ccc(NC(=O)Nc2ccc(-c3nc(N4CCOCC4)c4ccccc4n3)cc2)cc1	0.0166
O=C(Nc1ccc(-c2nc(N3CCOCC3)c3ccccc3n2)cc1)Nc1cccc(CO)c1	0.0072
CNC(=O)c1ccc(NC(=O)Nc2ccc(-c3nc(N4CCOCC4)c4ccccc4n3)cc2)cc1	0.0025

System: MDA-MB-231
Assay: Antiproliferative activity against human MDA-MB-231 cells assessed as cell viability at 10 uM after 48 hrs by celltiter-glo 2D luminescent assay relative to control
Type: functional
Details: read-out: Activity
Procedure, shortened: as §1

SMILES	viability at 10 µM [%]
CNC(=O)Nc1ccc(-c2nc(N3CCOCC3)c3ccccc3n2)cc1	180
NS(=O)(=O)c1ccc(NC(=O)Nc2ccc(-c3nc(N4CCOCC4)c4ccccc4n3)cc2)cc1	114
O=C(Nc1ccccc1)Nc1ccc(-c2nc(N3CCOCC3)c3ccccc3n2)cc1	140
CC(=O)c1ccc(NC(=O)Nc2ccc(-c3nc(N4CCOCC4)c4ccccc4n3)cc2)cc1	74
O=C(Nc1ccc(-c2nc(N3CCOCC3)c3ccccc3n2)cc1)Nc1cccc(CO)c1	138
CNC(=O)c1ccc(NC(=O)Nc2ccc(-c3nc(N4CCOCC4)c4ccccc4n3)cc2)cc1	66

System: MCF7
Assay: Antiproliferative activity against human MCF7 cells assessed as cell viability at 10 uM after 48 hrs by celltiter-glo 2D luminescent assay relative to control
Type: functional
Details: read-out: Activity
Procedure, shortened: as §1

SMILES	viability at 10 µM [%]
CNC(=O)Nc1ccc(-c2nc(N3CCOCC3)c3ccccc3n2)cc1	34
NS(=O)(=O)c1ccc(NC(=O)Nc2ccc(-c3nc(N4CCOCC4)c4ccccc4n3)cc2)cc1	8
O=C(Nc1ccccc1)Nc1ccc(-c2nc(N3CCOCC3)c3ccccc3n2)cc1	35
CC(=O)c1ccc(NC(=O)Nc2ccc(-c3nc(N4CCOCC4)c4ccccc4n3)cc2)cc1	22
O=C(Nc1ccc(-c2nc(N3CCOCC3)c3ccccc3n2)cc1)Nc1cccc(CO)c1	13
CNC(=O)c1ccc(NC(=O)Nc2ccc(-c3nc(N4CCOCC4)c4ccccc4n3)cc2)cc1	12

System: not listed separately
Assay: Kinetic aqueous solubility of compound in 2% DMSO/Phosphate buffer saline incubated for 90 mins under shaking condition by
Type: physicochemical
Details: 2% DMSO/phosphate buffered saline, read-out: Kinetic_solubility
Procedure, shortened: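 Maximum kinetic aqueous solubility measured in 2% DMSO/phosphate-buffered saline, pH 7.4.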

SMILES	solubility kinetic at 1.5 h [µM]
N=C(N)NS(=O)(=O)c1ccc(Nc2nc(N3CCOCC3)c3ccccc3n2)cc1	22.7 (≈ 9.7 µg/mL)
CNC(=O)Nc1ccc(-c2nc(N3CCOCC3)c3ccccc3n2)cc1	192 (≈ 69.8 µg/mL)
Oc1cccc(-c2nc(N3CCOCC3)c3oc4ncccc4c3n2)c1 [PI-103]	3.4 (≈ 1.18 µg/mL)
NS(=O)(=O)c1ccc(NC(=O)Nc2ccc(-c3nc(N4CCOCC4)c4ccccc4n3)cc2)cc1	< 2
O=C(Nc1ccccc1)Nc1ccc(-c2nc(N3CCOCC3)c3ccccc3n2)cc1	8.1 (≈ 3.45 µg/mL)
CC(=O)c1ccc(NC(=O)Nc2ccc(-c3nc(N4CCOCC4)c4ccccc4n3)cc2)cc1	2 (≈ 0.935 µg/mL)
O=C(Nc1ccc(-c2nc(N3CCOCC3)c3ccccc3n2)cc1)Nc1cccc(CO)c1	8.2 (≈ 3.74 µg/mL)
CNC(=O)c1ccc(NC(=O)Nc2ccc(-c3nc(N4CCOCC4)c4ccccc4n3)cc2)cc1	< 2

System: MDA-MB-468
Assay: Antiproliferative activity against human MDA-MB-468 cells assessed as cell viability at 10 uM after 48 hrs by celltiter-glo 2D luminescent assay relative to control
Type: functional
Details: read-out: Activity
Procedure, shortened: as §1

SMILES	viability at 10 µM [%]
CNC(=O)Nc1ccc(-c2nc(N3CCOCC3)c3ccccc3n2)cc1	96
NS(=O)(=O)c1ccc(NC(=O)Nc2ccc(-c3nc(N4CCOCC4)c4ccccc4n3)cc2)cc1	33
O=C(Nc1ccccc1)Nc1ccc(-c2nc(N3CCOCC3)c3ccccc3n2)cc1	80
CC(=O)c1ccc(NC(=O)Nc2ccc(-c3nc(N4CCOCC4)c4ccccc4n3)cc2)cc1	42
O=C(Nc1ccc(-c2nc(N3CCOCC3)c3ccccc3n2)cc1)Nc1cccc(CO)c1	47
CNC(=O)c1ccc(NC(=O)Nc2ccc(-c3nc(N4CCOCC4)c4ccccc4n3)cc2)cc1	54

System: MCF7
Assay: Antiproliferative activity against human MCF7 cells assessed as reduction in cell viability after 48 hrs by celltiter-glo 3D luminescent assay
Type: functional, cell-based
Details: MCF7, 48 h
Procedure, shortened: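 MCF7 cells grown in 3D culture, viability read by CellTiter-Glo 3D luminescence; dose–response curves run up to 15 μM to derive IC50.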

SMILES	IC50 [µM]
NS(=O)(=O)c1ccc(NC(=O)Nc2ccc(-c3nc(N4CCOCC4)c4ccccc4n3)cc2)cc1	0.2
O=C(Nc1ccccc1)Nc1ccc(-c2nc(N3CCOCC3)c3ccccc3n2)cc1	1.2
O=C(Nc1ccc(-c2nc(N3CCOCC3)c3ccccc3n2)cc1)Nc1cccc(CO)c1	0.3
CNC(=O)c1ccc(NC(=O)Nc2ccc(-c3nc(N4CCOCC4)c4ccccc4n3)cc2)cc1	0.3

System: not listed separately
Assay: Half life in CD1 mouse liver microsomes at 1 uM incubated for 60 mins under shaking condition by LC-MS/MS analysis
Type: ADME, Microsome
Details: not given
Procedure, shortened: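 Metabolic stability in mouse liver microsomes with test compound at 1 μM; result expressed as t1/2 (min).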

SMILES	half-life at 1 µM [min]
N=C(N)NS(=O)(=O)c1ccc(Nc2nc(N3CCOCC3)c3ccccc3n2)cc1	44.9
CNC(=O)Nc1ccc(-c2nc(N3CCOCC3)c3ccccc3n2)cc1	8
Oc1cccc(-c2nc(N3CCOCC3)c3oc4ncccc4c3n2)c1 [PI-103]	7.1
NS(=O)(=O)c1ccc(NC(=O)Nc2ccc(-c3nc(N4CCOCC4)c4ccccc4n3)cc2)cc1	> 60
O=C(Nc1ccccc1)Nc1ccc(-c2nc(N3CCOCC3)c3ccccc3n2)cc1	> 60
CC(=O)c1ccc(NC(=O)Nc2ccc(-c3nc(N4CCOCC4)c4ccccc4n3)cc2)cc1	> 60
O=C(Nc1ccc(-c2nc(N3CCOCC3)c3ccccc3n2)cc1)Nc1cccc(CO)c1	> 60
CNC(=O)c1ccc(NC(=O)Nc2ccc(-c3nc(N4CCOCC4)c4ccccc4n3)cc2)cc1	> 60

Biological target: Serine/threonine-protein kinase mTOR (Homo sapiens, UniProt P42345)
Assay: Inhibition of human mTOR at 10 uM using 4EBP1 as substrate after 120 mins by [gamma-33P]-ATP assay
Details: not given
Procedure, shortened: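 Single-point kinase screen by HotSpot radioisotope filter binding assay; compound at 10 μM with 10 μM ATP, reported as percent inhibition of PI3Kα and mTOR.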

SMILES	inhibition
N=C(N)NS(=O)(=O)c1ccc(Nc2nc(N3CCOCC3)c3ccccc3n2)cc1	Active
CNC(=O)Nc1ccc(-c2nc(N3CCOCC3)c3ccccc3n2)cc1	Active
NS(=O)(=O)c1ccc(NC(=O)Nc2ccc(-c3nc(N4CCOCC4)c4ccccc4n3)cc2)cc1	Active
O=C(Nc1ccccc1)Nc1ccc(-c2nc(N3CCOCC3)c3ccccc3n2)cc1	Active
CC(=O)c1ccc(NC(=O)Nc2ccc(-c3nc(N4CCOCC4)c4ccccc4n3)cc2)cc1	Active
O=C(Nc1ccc(-c2nc(N3CCOCC3)c3ccccc3n2)cc1)Nc1cccc(CO)c1	Active
CNC(=O)c1ccc(NC(=O)Nc2ccc(-c3nc(N4CCOCC4)c4ccccc4n3)cc2)cc1	Active

Biological target: PI3-kinase p110-alpha/p85-alpha (Homo sapiens) (UniProt P27986+P42336)
Assay: Inhibition of human PI3K p110alpha/p85alpha at 10 uM using PIP2 as substrate incubated for 10 mins followed by ATP addition and measured after 30 mins in presence of 10 uM ATP by HTRF assay
Type: protein-complex assay
Details: not given

SMILES	inhibition
N=C(N)NS(=O)(=O)c1ccc(Nc2nc(N3CCOCC3)c3ccccc3n2)cc1	Active
CNC(=O)Nc1ccc(-c2nc(N3CCOCC3)c3ccccc3n2)cc1	Active
NS(=O)(=O)c1ccc(NC(=O)Nc2ccc(-c3nc(N4CCOCC4)c4ccccc4n3)cc2)cc1	Active
O=C(Nc1ccccc1)Nc1ccc(-c2nc(N3CCOCC3)c3ccccc3n2)cc1	Active
CC(=O)c1ccc(NC(=O)Nc2ccc(-c3nc(N4CCOCC4)c4ccccc4n3)cc2)cc1	Active
O=C(Nc1ccc(-c2nc(N3CCOCC3)c3ccccc3n2)cc1)Nc1cccc(CO)c1	Active
CNC(=O)c1ccc(NC(=O)Nc2ccc(-c3nc(N4CCOCC4)c4ccccc4n3)cc2)cc1	Active
